Assays:
NCI-H522 = assay: Cytotoxicity against human NCI-H522 cells assessed as cell growth at 10^-5 M after 48 hrs by SRB assay; type: functional; conditions: NCI-H522, 48 h, read-out: Activity
Outline: (§1)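 NCI 60-panel single-dose primary screen at 10^-5 M. Cells are grown in RPMI 1640 with 5% FBS and 2 mM L-glutamine and preincubated 24 h at 37 °C. Drug exposure is 48 h. Cells are TCA-fixed, stained with SRB and absorbance is read at 515 nm. Results are reported as percent growth of treated cells versus untreated controls, corrected using time-zero plates.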

Hs-578T = assay: Cytotoxicity against human Hs578T cells assessed as cell growth at 10^-5 M after 48 hrs by SRB assay; type: functional; conditions: read-out: Activity
Outline: (§2)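 NCI 60 single-dose screen at 10^-5 M. Cells in RPMI 1640 with 5% FBS and 2 mM L-glutamine, preincubated 24 h at 37 °C/5% CO2. Drug from DMSO stock, then 48 h exposure. TCA fixation, SRB staining, absorbance at 515 nm. Result given as percent growth of treated cells relative to untreated control.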

NCI-H322M = assay: Cytotoxicity against human NCI-H322M cells assessed as cell growth at 10^-5 M after 48 hrs by SRB assay; type: functional; conditions: read-out: Activity; outline: as §1
786-0 = assay: Cytotoxicity against human 786-0 cells assessed as cell growth at 10^-5 M after 48 hrs by SRB assay; type: functional; conditions: 786-0, 48 h, read-out: Activity; outline: as §2
T47D = assay: Cytotoxicity against human T47D cells assessed as cell growth at 10^-5 M after 48 hrs by SRB assay; type: functional; conditions: read-out: Activity
Outline: (§3)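 NCI primary single-dose screen at 10^-5 M. Cells grown in RPMI 1640 with 5% FBS and 2 mM L-glutamine, given 24 h before drug addition, then 48 h exposure at 37 °C, 5% CO2. Cells TCA-fixed, stained with SRB, read at 515 nm. Reported as percent growth of treated cells relative to untreated controls.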

NCI-H460 = assay: Cytotoxicity against human NCI-H460 cells assessed as cell growth at 10^-5 M after 48 hrs by SRB assay; type: functional; conditions: NCI-H460, 48 h, read-out: Activity; outline: as §1
SN12C = assay: Cytotoxicity against human SN12C cells assessed as cell growth at 10^-5 M after 48 hrs by SRB assay; type: functional; conditions: read-out: Activity; outline: as §1
TK-10 = assay: Cytotoxicity against human TK10 cells assessed as cell growth at 10^-5 M after 48 hrs by SRB assay; type: functional; conditions: TK-10, 48 h, read-out: Activity; outline: as §3
SF-539 = assay: Cytotoxicity against human SF539 cells assessed as cell growth at 10^-5 M after 48 hrs by SRB assay; type: functional; conditions: SF-539, 48 h, read-out: Activity; outline: as §1
MDA-MB-231 = assay: Cytotoxicity against human MDA-MB-231 cells assessed as cell growth at 10^-5 M after 48 hrs by SRB assay; type: functional; conditions: MDA-MB-231, 48 h, read-out: Activity; outline: as §2
HOP-62 = assay: Cytotoxicity against human HOP62 cells assessed as cell growth at 10^-5 M after 48 hrs by SRB assay; type: functional; conditions: HOP-62, 48 h, read-out: Activity; outline: as §2
BT-549 = assay: Cytotoxicity against human BT549 cells assessed as cell growth at 10^-5 M after 48 hrs by SRB assay; type: functional; conditions: BT-549, 48 h, read-out: Activity; outline: as §2
UACC-62 = assay: Cytotoxicity against human UACC62 cells assessed as cell growth at 10^-5 M after 48 hrs by SRB assay; type: functional; conditions: UACC-62, 48 h, read-out: Activity; outline: as §3
UACC-257 = assay: Cytotoxicity against human UACC257 cells assessed as cell growth at 10^-5 M after 48 hrs by SRB assay; type: functional; conditions: UACC-257, 48 h, read-out: Activity; outline: as §3
NCI-H23 = assay: Cytotoxicity against human NCI-H23 cells assessed as cell growth at 10^-5 M after 48 hrs by SRB assay; type: functional; conditions: NCI-H23, 48 h, read-out: Activity; outline: as §1
OVCAR-8 = assay: Cytotoxicity against human OVCAR8 cells assessed as cell growth at 10^-5 M after 48 hrs by SRB assay; type: functional; conditions: OVCAR-8, 48 h, read-out: Activity; outline: as §1
SW-620 = assay: Cytotoxicity against human SW620 cells assessed as cell growth at 10^-5 M after 48 hrs by SRB assay; type: functional; conditions: SW-620, 48 h, read-out: Activity; outline: as §3
[1] = Cytotoxicity against human EKVX cells assessed as cell growth at 10^-5 M after 48 hrs by SRB assay; type: functional; conditions: read-out: Activity; outline: as §2
[2] = Cytotoxicity against human NCI-ADR-RES cells assessed as cell growth at 10^-5 M after 48 hrs by SRB assay; type: functional; conditions: read-out: Activity; outline: as §1
DU-145 = assay: Cytotoxicity against human DU145 cells assessed as cell growth at 10^-5 M after 48 hrs by SRB assay; type: functional; conditions: DU-145, 48 h, read-out: Activity; outline: as §2
KM12 = assay: Cytotoxicity against human KM12 cells assessed as cell growth at 10^-5 M after 48 hrs by SRB assay; type: functional; conditions: KM12, 48 h, read-out: Activity; outline: as §2
HCT-15 = assay: Cytotoxicity against human HCT15 cells assessed as cell growth at 10^-5 M after 48 hrs by SRB assay; type: functional; conditions: HCT-15, 48 h, read-out: Activity; outline: as §2
ACHN = assay: Cytotoxicity against human ACHN cells assessed as cell growth at 10^-5 M after 48 hrs by SRB assay; type: functional; conditions: read-out: Activity; outline: as §2
Malme-3M = assay: Cytotoxicity against human MALME-3M cells assessed as cell growth at 10^-5 M after 48 hrs by SRB assay; type: functional; conditions: read-out: Activity; outline: as §2
K562 = assay: Cytotoxicity against human K562 cells assessed as cell growth at 10^-5 M after 48 hrs by SRB assay; type: functional; conditions: K562, 48 h, read-out: Activity; outline: as §2
[3] = biological target: Epidermal growth factor receptor (Homo sapiens, UniProt P00533); conditions: at 10 µM;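 also: EGFR tyrosine kinase activity on a poly(Glu,Tyr) substrate, read out by Kinase-Glo Plus luminescence after a 40 min reaction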
U-251 = assay: Cytotoxicity against human U251 cells assessed as cell growth at 10^-5 M after 48 hrs by SRB assay; type: functional; conditions: U-251, 48 h, read-out: Activity; outline: as §3
A498 = assay: Cytotoxicity against human A498 cells assessed as cell growth at 10^-5 M after 48 hrs by SRB assay; type: functional; conditions: A498, 48 h, read-out: Activity; outline: as §2
MDA-MB-435 = assay: Cytotoxicity against human MDA-MB-435 cells assessed as cell growth at 10^-5 M after 48 hrs by SRB assay; type: functional; conditions: MDA-MB-435, 48 h, read-out: Activity; outline: as §2
COLO 205 = assay: Cytotoxicity against human COLO205 cells assessed as cell growth at 10^-5 M after 48 hrs by SRB assay; type: functional; conditions: COLO 205, 48 h, read-out: Activity; outline: as §2
PC-3 = assay: Cytotoxicity against human PC3 cells assessed as cell growth at 10^-5 M after 48 hrs by SRB assay; type: functional; conditions: PC-3, 48 h, read-out: Activity; outline: as §1
SNB-75 = assay: Cytotoxicity against human SNB75 cells assessed as cell growth at 10^-5 M after 48 hrs by SRB assay; type: functional; conditions: SNB-75, 48 h, read-out: Activity; outline: as §1
HT-29 = assay: Cytotoxicity against human HT-29 cells assessed as cell growth at 10^-5 M after 48 hrs by SRB assay; type: functional; conditions: HT-29, 48 h, read-out: Activity; outline: as §2

Sequence of Epidermal growth factor receptor (P00533 whole entry): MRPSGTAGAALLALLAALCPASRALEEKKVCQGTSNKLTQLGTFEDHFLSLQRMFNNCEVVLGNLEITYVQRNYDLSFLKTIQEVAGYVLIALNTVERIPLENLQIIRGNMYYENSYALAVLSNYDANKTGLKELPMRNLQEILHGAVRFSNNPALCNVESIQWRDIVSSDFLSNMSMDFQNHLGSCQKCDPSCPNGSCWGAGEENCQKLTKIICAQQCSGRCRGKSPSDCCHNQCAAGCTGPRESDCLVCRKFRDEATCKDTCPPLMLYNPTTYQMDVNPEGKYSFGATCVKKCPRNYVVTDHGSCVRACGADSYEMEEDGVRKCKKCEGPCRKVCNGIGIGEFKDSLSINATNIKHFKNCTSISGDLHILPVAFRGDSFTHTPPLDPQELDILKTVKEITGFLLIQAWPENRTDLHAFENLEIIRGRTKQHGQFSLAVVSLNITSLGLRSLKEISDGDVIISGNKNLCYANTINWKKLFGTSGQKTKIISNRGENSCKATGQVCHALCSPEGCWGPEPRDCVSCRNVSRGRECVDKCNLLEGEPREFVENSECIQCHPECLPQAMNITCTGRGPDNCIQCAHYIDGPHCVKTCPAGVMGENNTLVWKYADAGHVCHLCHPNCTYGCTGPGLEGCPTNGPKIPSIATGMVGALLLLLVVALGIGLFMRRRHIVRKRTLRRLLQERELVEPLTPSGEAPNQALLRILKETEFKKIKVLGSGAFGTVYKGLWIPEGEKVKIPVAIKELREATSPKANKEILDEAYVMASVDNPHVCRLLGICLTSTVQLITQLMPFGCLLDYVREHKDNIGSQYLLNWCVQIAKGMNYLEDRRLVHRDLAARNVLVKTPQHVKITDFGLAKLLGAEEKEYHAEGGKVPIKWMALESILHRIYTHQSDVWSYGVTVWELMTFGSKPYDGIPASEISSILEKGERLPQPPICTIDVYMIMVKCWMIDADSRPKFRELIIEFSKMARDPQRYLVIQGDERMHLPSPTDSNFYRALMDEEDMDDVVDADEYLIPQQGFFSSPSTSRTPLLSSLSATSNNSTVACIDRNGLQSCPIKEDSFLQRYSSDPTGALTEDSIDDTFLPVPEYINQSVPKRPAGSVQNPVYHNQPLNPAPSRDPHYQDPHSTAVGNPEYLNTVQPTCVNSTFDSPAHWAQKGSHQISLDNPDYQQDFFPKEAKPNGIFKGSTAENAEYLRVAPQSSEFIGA

Row | Compound | growth at 10 µM (NCI-H522) [%] | growth at 10 µM (Hs-578T) [%] | growth at 10 µM (NCI-H322M) [%] | growth at 10 µM (786-0) [%] | growth at 10 µM (T47D) [%] | growth at 10 µM (NCI-H460) [%] | growth at 10 µM (SN12C) [%] | growth at 10 µM (TK-10) [%] | growth at 10 µM (SF-539) [%] | growth at 10 µM (MDA-MB-231) [%] | growth at 10 µM (HOP-62) [%] | growth at 10 µM (BT-549) [%] | growth at 10 µM (UACC-62) [%] | growth at 10 µM (UACC-257) [%] | growth at 10 µM (NCI-H23) [%] | growth at 10 µM (OVCAR-8) [%] | growth at 10 µM (SW-620) [%] | growth at 10 µM [1] [%] | growth at 10 µM [2] [%] | growth at 10 µM (DU-145) [%] | also measured
1 | C#Cc1cccc(Nc2ncnc3ccc(N/C=C(\C#N)C(=O)OCC)cc23)c1 | 86.3 | 103 | 52.3 | 91.7 | 73.4 | 100 | 97.1 | 65.5 | 97.8 | 97.2 | 99.9 | 99.6 | 104 | 99.8 | 98.2 | 94.8 | 105 | 31.9 | 100 | 69.9 | growth at 10 µM (KM12): 98.1%; growth at 10 µM (HCT-15): 94.2%; growth at 10 µM (ACHN): 63.1%; growth at 10 µM (Malme-3M): 119%; growth at 10 µM (K562): 96.4%; inhibition [3]: 95%; growth at 10 µM (U-251): 85.4%; growth at 10 µM (A498): 82.5%; growth at 10 µM (MDA-MB-435): 92%; growth at 10 µM (COLO 205): 104%; growth at 10 µM (PC-3): 91.4%; growth at 10 µM (SNB-75): 92.5%; growth at 10 µM (HT-29): 98%
2 | CCOC(=O)/C(C#N)=C\Nc1ccc2ncnc(Nc3ccc(Cl)cc3Cl)c2c1 | 95.8 | 75.5 | 75.7 | 82.6 | 58.6 | 84.8 | 89.5 | 44.2 | 92.7 | 85.2 | 101 | 89.6 | 90 | 97.2 | 99.5 | 87 | 100 | 41.7 | 85.4 | 55.9 | growth at 10 µM (KM12): 79.1%; growth at 10 µM (HCT-15): 92.7%; growth at 10 µM (ACHN): 62.9%; growth at 10 µM (Malme-3M): 140%; growth at 10 µM (K562): 59.7%; inhibition [3]: 92%; growth at 10 µM (U-251): 81.3%; growth at 10 µM (A498): 48.7%; growth at 10 µM (MDA-MB-435): 75.7%; growth at 10 µM (COLO 205): 108%; growth at 10 µM (PC-3): 59.3%; growth at 10 µM (SNB-75): 91.3%; growth at 10 µM (HT-29): 79.4%
3 | NC(=O)Nc1ccc2ncnc(Nc3ccc(Cl)cc3)c2c1 | 66.2 | 87.8 | 18 | 85.9 | 61.6 | 88 | 81.9 | 26.5 | 95.7 | 89.3 | 86.2 | 92.4 | 87.9 | 100 | 100 | 89.5 | 99.1 | 22.4 | 88.7 | 52 | growth at 10 µM (KM12): 98.5%; growth at 10 µM (HCT-15): 93.1%; growth at 10 µM (ACHN): 47.4%; growth at 10 µM (Malme-3M): 117%; growth at 10 µM (K562): 71.4%; inhibition [3]: 100%; growth at 10 µM (U-251): 95.7%; growth at 10 µM (A498): 43.4%; growth at 10 µM (MDA-MB-435): 97.8%; growth at 10 µM (COLO 205): 101%; growth at 10 µM (PC-3): 79%; growth at 10 µM (SNB-75): 95%; growth at 10 µM (HT-29): 91.6%
4 | NC(=O)Nc1ccc2ncnc(Nc3cccc(O)c3)c2c1 | 102 | 105 | 83.5 | 92.6 | 76.6 | 108 | 94.9 | 103 | 109 | 104 | 92.8 | 108 | 105 | 99.8 | 100 | 98.9 | 99.1 | 82.6 | 96.8 | 90.4 | growth at 10 µM (KM12): 96.1%; growth at 10 µM (HCT-15): 108%; growth at 10 µM (ACHN): 103%; growth at 10 µM (Malme-3M): 121%; growth at 10 µM (K562): 103%; inhibition [3]: 100%; growth at 10 µM (U-251): 87.8%; growth at 10 µM (A498): 77.4%; growth at 10 µM (MDA-MB-435): 101%; growth at 10 µM (COLO 205): 94.7%; growth at 10 µM (PC-3): 102%; growth at 10 µM (SNB-75): 102%; growth at 10 µM (HT-29): 106%
